Screening results (PubChem BioAssay)
The list is not random: actives were taken first. Their share in the collection is about 3.9%.
HSP90 inh – HSP90 inhibitors, primary screen, cell lysate, luminescence | Heat shock protein HSP 90 (rabbit reticulocyte lysate; luciferase refolding) | Rabbit reticulocyte lysate, luciferase refolding luminescence, 3 h | inhibition, % at 5.6 µM | 0.91% of 290,000 active | AID 1789, 2009;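 active = inhibition above the screen-wide mean plus 3 SD, computed separately per campaign, cut at about 16% in these data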;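 also: inhibitors lower the luminescence because luciferase stays unfolded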
FID counter – compounds displacing fluorescent DNA intercalator, primary screen, artefact control for HCV NS3 helicase inhibitor project, biochemical, FID fluorescence; 0.17% of 290,000 active; inhibition, % at 7.9 µM; DNA fluorescent intercalator displacement; in the data active = inhibition above about 37%;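 also: higher means more ethidium bromide displaced from hairpin DNA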
core dimer inh – inhibitors of HCV core protein dimerization, primary screen, biochemical, TR-FRET, high-throughput; inhibition, % at 5 µM; TR-FRET GST/Flag-core106 dimerization, 1536-well; 0.33% of 300,000 active;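 active = inhibition above the mean of all tested compounds plus 3 SD, set per screening campaign, cut at about 45% in these data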
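Assay system: tagged HCV core106 pair (GST and Flag); medium: KF-containing HEPES buffer, pH 7.45, DTT, CHAPS, BSA; also added: Eu donor and XL665 acceptor anti-tag antibodies; dosing: 5 µM single dose; timing: compound-protein-antibody incubation 4 h at 22.5 °C; signal: TR-FRET 671 and 617 nm emission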
HCV NS3 hel inh – inhibitors of HCV NS3 helicase, primary screen, biochemical, Cy5 molecular beacon fluorescence; NS3 helicase DNA unwinding; inhibition, % at 10.9 µM; 0.56% of 290,000 active; AID 1800, 2009;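 active = inhibition above the mean of all tested compounds plus 3 SD, set per campaign, cut at about 35% in these data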
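System: NS3 helicase fragment of HCV / Schedule: 1 h at 25 °C / Control set: DMSO alone as 0% and 110 µM thioflavine S as 100% / Reagent: Cy5/quencher beacon DNA duplex and ATP to start / Technique: Cy5 fluorescence / Replication: singlicate / Evaluation: % inhibition of end-to-start signal ratio versus controls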
HSF1 inh – HSF1 inhibitors in luciferase reporter cells, primary screen, cell-based, NIH3T3, luminescence. NIH3T3-HGL HSE-luciferase, MG132-induced, luminescence 8 h; stronger effect = lower value. activity change, negative = inhibition, % at 7.5 µM (by protocol). 0.77% of 300,000 active. AID 2098, 2009;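 active = more than half of replicate wells show activity change below -50%, luminescence cut by over half; inconclusive = some wells, but at most half, below -50%; inactive = no replicate well below -50%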;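 also: luciferase reports HSF-1 transcriptional activity via heat shock element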
HSF1 activator – HSF-1 activators, primary screen, NIH3T3-HGL cells, MG132 stress, luminescence, single point. 1.7% of 300,000 active. NIH3T3-HGL HSF-1 luciferase reporter, 8 h; 100% = twice DMSO control signal. activation, % at 9 µM. AID 504408, 2011;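 active = mean replicate activation of at least 50% with a set share of replicates each reaching 50%; inconclusive = only one of those two conditions met; inactive = mean below 50% and too few replicates reaching it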
Of the large screens only hits and unclear results are named; the others gave an inactive call.

CCC1CCCCN1S(=O)(=O)c1ccc(C(=O)N(CCCN(C)C)c2nc3cc4c(cc3s2)OCO4)cc1 (centres undefined)	FID counter 38.8
COC(=O)c1ccc(NC(=O)Nc2ccccc2F)cc1	HSF1 activator 70.2
CCn1c(C(C)NS(=O)(=O)c2ccc(Cl)cc2)n[nH]c1=S (centres undefined)	none
O=C(Cn1cnc2scc(-c3ccccc3)c2c1=O)NCc1ccco1	core dimer inh 56.3
OC(CN1c2ccccc2Sc2ccccc21)Cn1nnc2ccccc21 (centres undefined)	HSF1 activator 63
CCOC(=O)C1CCN(Cc2cc(Cl)c3ccccc3c2O)CC1	HSF1 activator 97
COc1cccc(Nc2ncnc3sccc23)c1	HSF1 activator inconclusive
COc1cc(C(=O)Nc2cccc(-c3nnc(-c4ccco4)o3)c2)ccc1OC(C)=O	none
COc1cc(OC)c(C(=O)O/N=C(\N)c2ccccn2)cc1OC	none
O=C(Cn1cnc2sc(-c3ccccc3)cc2c1=O)NCc1ccco1	core dimer inh 64.7 (no result: HSF1 inh, HSF1 activator)
CC(C)C(=O)N/N=C/c1ccc(OCc2ccccc2)cc1	none
N#Cc1c(C(F)(F)F)cc(-c2ccco2)nc1SCc1ccccn1	none
O=C(Nc1ccc(N2CCN(c3ccc(O)cc3)CC2)cc1)Oc1ccccc1	core dimer inh 59, HSF1 inh inconclusive
CC(C)(C)n1[nH]c2c3c(ccc2c1=O)C(=O)c1ccccc1C3=O	HSP90 inh 17
Cc1ccc(/C=C/C(=O)OCC(=O)NCCN2C(=O)CSC2=O)o1	HSF1 inh -72.9
O=C(CSc1ncnc2ccccc12)c1cccs1	HSF1 activator 60
Cc1ccc(S(=O)(=O)NC(C)(C)CSc2nncn2N)cc1	HSF1 inh -77.3
CC(C)(C)NC(=O)CN(CCN1CCOCC1)C(=O)CNS(=O)(=O)c1ccc(Cl)cc1	none
CC(Oc1ccccc1)C(=O)N/N=C/c1ccccn1 (centres undefined)	none
CC(C)n1nccc1NC(=O)Nc1ccccc1	none
O=[N+]([O-])c1ccccc1-c1ccc(/C=N/n2cnnc2)o1	none
Cc1nc2ccccc2nc(=O)c1NNc1ccccc1	HSF1 activator 65 (no result: core dimer inh)
O=C(COc1ccc(Cl)cc1)NCc1nnc(SCC(=O)N2CCCCCC2)o1	none
C=CCn1c(SCC(=O)c2ccc(F)cc2)nnc1-c1ccc2c(c1)OCO2	none
COc1ccc(N=C2S/C(=C\c3ccc(Cl)c([N+](=O)[O-])c3)C(=O)N2CCN(C)C)cc1	HSF1 activator 95
Cc1ccc(Cn2cccc(-c3nc4ccccc4s3)c2=O)cc1	HSF1 activator 105.7
CCCNC(=O)c1noc2c1CCc1cc(OC)ccc1-2	HSF1 activator 67
CC(=O)Nc1ccc(/C=N/Nc2nncc3ccccc23)cc1	none (no result: core dimer inh)
Oc1ccc(C=Nc2ccc3ncccc3c2)c(O)c1	core dimer inh 62.7
CCC(=O)OCC(=O)Nc1ccc([N+](=O)[O-])cc1OC	none
CCCCCN(C(=O)CCC(=O)OCC(=O)Nc1cccc(SC)c1)c1c(N)n(CCCC)c(=O)[nH]c1=O	none (no result: HSP90 inh, FID counter, HCV NS3 hel inh)
Fc1ccc(NC(=S)Nc2cccc3cnccc23)cc1	none
C=CCSC1=C(C#N)C(c2cccc(OC)c2)CC(=O)N1 (centres undefined)	HSF1 activator 51.0
O=C(CCCC(=O)c1ccc(F)cc1)c1ccc(F)cc1	HSF1 activator 81.4
O=C(CC(=O)c1ccccc1O)c1cccc(F)c1	none
Cc1ccc2[nH]cc(C(=O)CN3CCOCC3)c2c1	none
COc1ccc(C(=O)NCCn2cc(SCC(=O)N3CCOCC3)c3ccccc32)cc1	HSP90 inh 47
COC(=O)c1c(-c2ccccc2)csc1N1C(=O)Nc2ccccc2N1O	none
COC(=O)c1c(NC(=O)COC(=O)c2ccc(NC(=O)CC#N)cc2)sc2c1CCCCC2	core dimer inh 62
Cc1ccccc1NC(=O)CC1SC(=O)N(c2ccccc2)C1=O (centres undefined)	none
CS(=O)(=O)c1ccc2nc(NC(=O)CCC(=O)c3cccs3)sc2c1	core dimer inh 74.4
Cc1nn(-c2ccccc2)c(N)c1-c1ccccc1	none
Cc1ccc(NC(=O)CCN2C(=O)C3CCCCC3C2=O)cc1[N+](=O)[O-] (centres undefined)	HSF1 inh -53.2 (no result: HSP90 inh, FID counter, HCV NS3 hel inh)
COc1ccc(/C=C/C(=O)N(C)C2CCS(=O)(=O)C2)cc1 (centres undefined)	none (no result: HSP90 inh, FID counter, core dimer inh, HCV NS3 hel inh)
O=C(Nc1ccccc1Oc1ccccc1)C1CC1	none
CC(CC(=O)O)CC(=O)Nc1nncs1 (centres undefined)	none
Cc1ccc(-c2cnc3cc(C)nn3c2)cc1	HSF1 activator 56.8
N#Cc1c(SCC(=O)Nc2ccc(Cl)cc2Cl)sc2c(O)cc(=O)[nH]c12	none
Cc1cc(NC(=O)COC(=O)COc2ccc3c4c(c(=O)oc3c2)CCC4)no1	none
CCOc1ccc(C(=O)NC2=NCCS2)cc1	HSF1 activator 66
COc1ccc(S(=O)(=O)NNC(=O)C(=O)NNc2ccccn2)cc1	none
N#CC1(NC(=O)COC(=O)c2ccccc2[N+](=O)[O-])CCCCC1	none (no result: HSP90 inh, FID counter, HCV NS3 hel inh)
CC(C)(C)c1ccc(/C=N/NC(=O)CN2CCS(=O)(=O)CC2)cc1	none
Cc1cc(C)n2nc(C(=O)N/N=C/c3cccc(Cl)c3)nc2n1	HSF1 activator 55.7
N#CCCN1CCn2c1nc1ccccc12	none
CC(C(=O)OCC(=O)c1ccc(Br)cc1)N1C(=O)C2C3CCC(C3)C2C1=O (centres undefined)	none
C/C(=N/NC(=O)c1ccoc1C)C12CC3CC(CC(C3)C1)C2	HSF1 activator 59.3
Fc1ccc(Nc2ccnc(Nc3ccc(F)cc3)n2)cc1	FID counter 39.2, HSF1 activator 72.4
COc1ccc(CCNC2CCN(C)CC2)cc1OC	none
CCOc1ccc(C(=O)Nc2nnn(CC)n2)cc1	HSP90 inh 16
Cc1cccc(C(=O)N2CCc3cc(-c4nc(NC(=O)Cn5nnc6ccccc6c5=O)sc4C)ccc32)c1	core dimer inh 52.1 (no result: HSF1 inh, HSF1 activator)
O=C(Nc1ccc(N2CCCCC2)cc1)c1cc([N+](=O)[O-])cc([N+](=O)[O-])c1	none
Cc1cccc(C)c1NC(=O)CSc1nnc(-c2ccco2)c(-c2ccco2)n1	core dimer inh 72
COc1ccc(C(Nc2cc(C)ccn2)c2ccc3ccc(C)nc3c2O)cc1 (centres undefined)	none
